Screening results: PubChem BioAssay, several laboratories
Shown are actives, neighbours in structure and some others; about 7.4% of the full set was active somewhere.
M1 antagonist – blocks the rat M1 muscarinic receptor response to acetylcholine; B-score at 10 µM; AID 628; CHO-M1 cells, Fluo-4 calcium, ACh EC80 antagonist mode; hits give low values; P08482; hit rate 3.4% among 64,000;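 active means calcium fluorescence response, raw or row-and-column corrected B-score, differing from the plate sample mean either way at a set confidence level, mostly lower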
S1P1 ag-PAM – activates or potentiates agonism at human S1P1 receptor. P21453. S1P1 CRE-bla cells, forskolin, beta-lactamase FRET, potentiator mode; S1P1 agonist co-added at EC20, 2 nM; 100% = saturating reference agonist, 0% = basal. activation, % at 9.5 µM. hit rate 0.57% among 56,000. AID 449;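 active means activation above a cutoff set at the mean activation of all tested compounds plus 3 SD, cut at about 54% in these data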;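 further: forskolin at 4 µM as EC80 and the EC20 agonist is SEW2871; 100% = SEW2871 at its EC100 plus forskolin at EC80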
Jurkat tox 60K – cytotoxicity toward Jurkat cells; Jurkat E6.1 viability, ATP luminescence, 48 h; inhibition, % at 4 µM; hit rate 1.2% among 56,000; AID 463;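 active means inhibition above the mean inhibition of all tested compounds plus 3 SD, cut at about 28% in these data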
S1P3 ag – activates the human S1P3 receptor; S1P3 NFAT-BLA reporter cells, agonism, FRET ratio; relative to 1 µM S1P, basal subtracted; activation, % at 4.5 µM; hit rate 0.1% among 60,000; AID 373;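 active means activation above the screen-wide mean plus 3 SD, cut at about 4.5% in these data, passing the limit was not always enough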
Target sequence (Q99500 whole entry, looked up): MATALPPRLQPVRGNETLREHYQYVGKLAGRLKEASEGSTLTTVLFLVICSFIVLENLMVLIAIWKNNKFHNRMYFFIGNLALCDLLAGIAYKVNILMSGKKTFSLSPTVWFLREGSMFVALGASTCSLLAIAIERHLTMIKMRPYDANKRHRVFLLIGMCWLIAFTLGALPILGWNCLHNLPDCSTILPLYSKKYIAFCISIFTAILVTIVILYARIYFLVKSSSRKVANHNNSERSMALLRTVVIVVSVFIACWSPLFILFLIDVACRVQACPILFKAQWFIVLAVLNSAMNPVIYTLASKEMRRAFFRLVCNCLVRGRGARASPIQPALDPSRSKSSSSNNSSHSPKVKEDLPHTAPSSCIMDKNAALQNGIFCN
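Assay system: CHO cells stably expressing human S1P3, Gα16 and NFAT-β-lactamase reporter. Timing: overnight plating, 4 h compound 37 °C, 2 h substrate RT. Signal: β-lactamase FRET emission ratio 460/535 nm. Measure: percent activation versus median 1 µM S1P response, basal-subtracted, per plate. Repeats: primary screen single test, confirmation screen in triplicate.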
M1 ag – M1 muscarinic receptor agonism | AID 626 | B-score at 10 µM | hit rate 3% among 64,000 | CHO-M1 cells, Fluo-4 calcium fluorescence, agonist mode; hits give high values;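 active means fluorescence rise, raw or as B-score row- and column-corrected plate score, outside the 99.7% band of its plate's samples, either direction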
JNK3 blocker – JNK3 (human) kinase inhibition | purified JNK3 kinase activity, HTS | inhibition, % at 8 µM | hit rate 0.61% among 60,000; in the data active means inhibition above about 17%;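 further: 0% = DMSO and 100% = reference inhibitor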
M1 ag confirm – confirmation of rat M1 muscarinic receptor agonists; shares compounds with M1 ag; CHO-M1 cells, Fluo-4 calcium fluorescence, agonist mode; actives lie on both sides; fluorescence change (max-min) at 10 µM; hit rate 19% among 1,700; AID 1488;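 active means fluorescence change differs from the solvent-only DMSO control mean at a set confidence level in both duplicate runs; inconclusive means differs from solvent-only control mean in just one of two runs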;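 further: an EC20 dose of acetylcholine follows compound addition during the same imaging run; raw fluorescence intensity difference in instrument units with no normalization to controls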
M4 ag counter – rat M4 muscarinic agonism, M1 counter-screen; shares compounds with M1 ag; hit rate 9% among 1,700; AID 1741; fluorescence change (max-min) at 10 µM; CHO M4/Gqi5 cells, Fluo-4 calcium fluorescence, agonist mode; actives lie on both sides;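 active means fluorescence change differing from the plate's solvent-only control wells at 99.7% confidence in both duplicates, whether higher or lower; inconclusive means differs from solvent controls in only one of two duplicates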
* = called active by the depositor; ? = inconclusive; . = no result given.

SMILES	M1 antagonist	S1P1 ag-PAM	Jurkat tox 60K	S1P3 ag	M1 ag	JNK3 blocker	M1 ag confirm	M4 ag counter
CCOC(=O)CCc1c(C)nc2c(c(C)nn2C(C)(C)C)c1C	2.6*	-8	4	-1	0.45	2	.	.
COc1ccc(Cl)c(NC(=O)NCCN2CCN(c3ccccc3)CC2)c1	-0.43	.	-4	-1	2.3*	-3	-28*	-59
COc1ccc(CNC2CC(=O)N(C)C2=O)cc1 (stereo not drawn)	0.22	10	0	-1	3.4*	-6	-14	-50
COc1ccc(C(=O)c2ccc(N3CCOCC3)cc2)c(OC)c1	0.039	9	.	-4	-0.21	3	.	.
O=c1[nH]ncn2cccc12	0.33	-6	5	-1	0.92	2	.	.
CSc1cccc(NS(=O)(=O)c2ccc3c(c2)oc(=O)n3C)c1	-1.2	13	9	-1	-4*	-4	-15	-35
OCCN1CCN(C(c2cccs2)c2ccc3cccnc3c2O)CC1 (stereo not drawn)	-0.3	19	53*	-1	-0.57	-6	.	.
O=C(Nc1ccc(N2CCOCC2)cc1)Nc1ccc2nc(-c3ccco3)c(-c3ccco3)nc2c1	-1.3	.	83*	0	2.8*	0	-1.6	-19
COc1cc(C(=O)N2CCC(c3nc(-c4cccnc4)no3)CC2)cc(OC)c1OC	-0.35	-21	-2	-1	0.053	3	.	.
O=C(Nc1ccc(F)cc1F)N1CCN(C/C=C/c2ccccc2)CC1	-0.23	22	4	-2	-1.6	0	.	.
COc1ccc(C(O)P(=O)(OC2CCCCC2)c2ccc(N(C)C)cc2)cc1OC (stereo not drawn)	0.18	-1	1	0	0.019	-5	.	.
Cc1nn(-c2nc3ccccc3s2)c(N)c1-c1ccc(Cl)cc1	0.092	.	-5	0	0.16	4	.	.
COc1ccc(OC)c(S(=O)(=O)N2CCC(C(=O)Nc3ccc(C)c(C)c3)CC2)c1	-0.97	4	-1	0	15*	-2	-8	?
CC(Sc1nnc(N)s1)c1ccccc1Cl (stereo not drawn)	-0.91	-15	-4	0	-1.1	-2	.	.
O=C(COC(=O)CN1C(=O)C2CC=CCC2C1=O)Nc1cc(C(F)(F)F)ccc1N1CCOCC1 (stereo not drawn)	-0.59	-10	-7	-2	3.6*	5	?	?
O=C(CSc1nnc(CN2CCOCC2)n1-c1ccccc1)N1CCc2ccccc21	-0.44	-24	-1	0	0.17	-4	.	.
NS(=O)(=O)c1cc2c(cc1Cl)NC=NS2(=O)=O	1.3	-12	.	-2	0.036	5	.	.
CSCC[C@H](NC(=O)Nc1ccc(C)cc1C)C(=O)O	0.74	11	-7	1	0.65	5	.	.
CCn1c(C)nc2cc(C(=O)OC(C(F)(F)C(F)F)C(F)(F)C(F)F)ccc21	-0.79*	45	1	-1	11*	0	2.8	-51
COCc1[nH]nc2c1C(c1ccc(OC)cc1)C(C#N)=C(N)O2 (stereo not drawn)	0.14	-3	.	-1	-0.47	4	.	.
CC(C)N(Cc1nc(-c2ccc(Cl)cc2)no1)C(=O)CCC1CCCC1	0.027	0	6	-1	3.4*	-4	?	-45
Cc1ccc(C(=O)NCCn2cc(SCC(=O)Nc3nnc(C)s3)c3ccccc32)cc1	-0.094	-3	4	-1	2.9*	3	?	-58
CC(=O)Oc1cc2c(C(=O)NCc3ccncc3)c(C)oc2c2ccccc12	2*	-7	-2	0	6.1*	-10	.	.
CCc1c(C)sc(NC(=O)c2cc(C)on2)c1C#N	0.074	-1	3	0	-0.65	0	.	.
COCCN(CCOC)S(=O)(=O)c1ccc(C(=O)Nc2nnc(C)o2)cc1	1.7	-1	9	-1	-0.025	-1	.	.
